Measurements gathered from unrelated publications.
Lines come from different studies, so protocols differ.
Effect on: cell growth or viability

O=c1c2ccccc2nc(S)n1-c1ccccc1 — viability (LoVo; LDH; 200 µg/mL; 24 h): 63%
Cc1cccc(-n2ncc(Cl)c(Cl)c2=O)c1 — IC50 (NCI-H2122; resazurin; 96 h): 1.15 µM
O=C(O)C(Cl)Cl — IC50 (LoVo; MTT; 72 h): > 50 µM
COc1c2c(cc3c1OCO3)[C@]13C=C[C@H](OC)C[C@@H]1[N@](C2)C[C@H]3OC(=O)c1ccco1 — IC50 (A2780; WST-1): > 10 µM
O=C(O)CCCc1ccc(N(CCCl)CCCl)cc1 — IC50 (A2780; CCK-8; 48 h): > 50 µM
O=c1ccc2cc3ccoc3cc2o1 — IC50 (RD; WST-1; 48 h): 28.3 µM
N.N.[Cl][Pt][Cl] — GI50 (LoVo; ATP luminescence): 1.7 µg/mL
CCCCCCCCCCCCCCCC[N+](C)(C)C — IC50 (LLC-PK1; MTT): 6 µM
COc1c2c(cc3c1OCO3)[C@]13C=C[C@H](OC)C[C@@H]1[N@](C2)C[C@H]3OC(=O)c1ccoc1 — IC50 (A2780; WST-1): > 10 µM
O=c1ccc2ccc3occc3c2o1 — IC50 (RD; WST-1; 48 h): 12.9 µM
c1ccc2c(c1)[I+]c1ccccc1-2 — IC50 (Caco-2; trypan blue; 48 h): ~0.01 µM
